Test results taken from ChEMBL document CHEMBL1687889, “Antitumor agents. 284. New desmosdumotin B analogues with bicyclic B-ring as cytotoxic and antitubulin agents” (J Med Chem, 2011).
pIC50: −log10 of the molar value. The source made the active and inactive calls. No cut-off for these calls is given here.

Assays:
HCT-8 [1] = assay: Antiproliferative activity against human HCT8 cells at 20 ug/ml after 3 days by sulforhodamine B assay; assay type: functional, cell-based
PC-3 [2] = assay: Antiproliferative activity against human PC3 cells at 20 ug/ml after 3 days by sulforhodamine B assay; assay type: functional, cell-based
A549 [3] = assay: Antiproliferative activity against human A549 cells at 20 ug/ml after 3 days by sulforhodamine B assay; assay type: functional, cell-based
MCF7 [4] = assay: Antiproliferative activity against human MCF7 cells at 20 ug/ml after 3 days by sulforhodamine B assay; assay type: functional, cell-based
HepG2 [5] = assay: Antiproliferative activity against human HepG2 cells at 20 ug/ml after 3 days by sulforhodamine B assay; assay type: functional, cell-based
KB [6] = assay: Antiproliferative activity against human KB cells at 20 ug/ml after 3 days by sulforhodamine B assay; assay type: functional, cell-based
KBVIN = assay: Antiproliferative activity against human KBVIN cells at 20 ug/ml after 3 days by sulforhodamine B assay; assay type: functional, cell-based
HCT-8 [7] = assay: Antiproliferative activity against human HCT8 cells after 3 days by sulforhodamine B assay; assay type: functional; settings: HCT-8, 72 h
Outline: (§1)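 Cells grown in RPMI-1640 with 25 mM HEPES, 0.25% sodium bicarbonate, 10% FBS and 100 μg/mL kanamycin. Exposed to compound for 3 days, with at most 0.5% v/v DMSO. Attached cells fixed in cold 50% TCA, stained with 0.4% sulforhodamine B, and the bound dye solubilized. A562 read. GI50 is the concentration giving a 50% absorbance drop versus untreated cells.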

PC-3 [8] = assay: Antiproliferative activity against human PC3 cells after 3 days by sulforhodamine B assay; assay type: functional; settings: PC-3, 72 h
A549 [9] = assay: Antiproliferative activity against human A549 cells after 3 days by sulforhodamine B assay; assay type: functional; settings: A549, 72 h; outline: as §1
MCF7 [10] = assay: Antiproliferative activity against human MCF7 cells after 3 days by sulforhodamine B assay; assay type: functional; settings: MCF7, 72 h
HepG2 [11] = assay: Antiproliferative activity against human HepG2 cells after 3 days by sulforhodamine B assay; assay type: functional; settings: HepG2, 72 h
Outline: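 Sulforhodamine B assay over 3 days in culture, with at most 0.5% v/v DMSO. Attached cells fixed in cold 50% TCA, stained with 0.4% SRB, and the dye solubilized. Absorbance read at 562 nm. GI50 is the concentration causing a 50% fall in absorbance relative to untreated cells.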

KB [12] = assay: Antiproliferative activity against human KB cells after 3 days by sulforhodamine B assay; assay type: functional; settings: 72 h; outline: as §1
[13] = Antiproliferative activity against human KBVIN cells after 3 days by sulforhodamine B assay; assay type: functional; settings: 72 h; outline: as §1
[14] = Displacement of [3H]colchicine from tubulin at 5 uM for 10 mins
Outline: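 1.0 μM tubulin incubated with 5.0 μM [3H]colchicine and 5.0 μM inhibitor for 10 min at 37 °C, when control samples reach about 40–60% of maximal colchicine binding. Result given as percent inhibition of colchicine binding.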

[15] = Partial inhibition of tubulin assembly after 20 mins at 4 uM by turbidimetric assay
Outline: (§2)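 Turbidimetry at 350 nm. 10 μM (1.0 mg/mL) tubulin preincubated with compound for 15 min at 30 °C without GTP, then chilled, and 0.4 mM GTP added. Turbidity followed for 20 min at 30 °C after a temperature jump from 0 °C. IC50 is the concentration halving the turbidity increase relative to control.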

[16] = Inhibition of tubulin assembly after 20 mins by turbidimetric assay; settings: for pIC50: read-out: IC50; outline: as §2
[17] = Binding affinity to tubulin at 40 uM
A549 [18] = assay: Inhibition of microtubule polymerization in human A549 cells after 24 hs by immunofluorescence staining; assay type: cell-based
Outline: (§3)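 A549 cells held in chamber slides 12 h, then exposed to compound (0.1 nM) or DMSO for 24 h at 37 °C; fixed in 4% paraformaldehyde/PBS, permeabilized with 0.5% Triton X-100, stained with anti-α-tubulin monoclonal plus FITC secondary and DAPI for nuclei; microtubules and mitotic spindles scored by fluorescence microscopy. Comparators: colchicine 100 nM, paclitaxel 1.5 nM, doxorubicin 500 nM.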

A549 [19] = assay: Inhibition of spindle formation in human A549 cells after 24 hs by DAPI staining; assay type: functional, cell-based; outline: as §3
DU-145 = assay: Antiproliferative activity against human DU145 cells after 3 days by sulforhodamine B assay; assay type: functional; settings: DU-145, 72 h

With `CCC1=C(O)c2c(oc(-c3c4ccccc4cc4ccccc34)cc2=O)C(CC)(CC)C1=O` the Activity (HCT-8 [1]) was “inactive”, the Activity (PC-3 [2]) was “inactive” and the Activity (A549 [3]) was “inactive”. The Activity (MCF7 [4]) was “inactive”, the Activity (HepG2 [5]) was “inactive” and the Activity (KB [6]) was “inactive”. The Activity (KBVIN) was “inactive”.

`CCC1=C(O)c2c(oc(-c3ccc4ccccc4c3)cc2=O)C(CC)(CC)C1=O` showed a GI50 (HCT-8 [7]) of 1.29 µM, a GI50 (PC-3 [8]) of 2.58 µM and a GI50 (A549 [9]) of 1.16 µM. The GI50 (MCF7 [10]) was 1.42 µM, the GI50 (HepG2 [11]) was 1.55 µM and the GI50 (KB [12]) was 1.03 µM. The GI50 [13] was 1.16 µM, the inhibition [14] was 29% and the inhibition [15] was “Active”.

With `CCC1=C(O)c2c(oc(-c3ccccc3)cc2=O)C(CC)(CC)C1=O` [6,8,8-TRIETHYL DESMOSDUMOTIN B] the GI50 [13] was 1.07 µM, the IC50 [16] was “Not Active” and the Activity (HCT-8 [1]) was “inactive”. The Activity (PC-3 [2]) was “inactive”, the Activity (A549 [3]) was “inactive” and the Activity (MCF7 [4]) was “inactive”. The Activity (HepG2 [5]) was “inactive”, the Activity (KB [6]) was “inactive” and the Activity [17] was “inactive”.

`CCC1=C(O)c2c(oc(-c3csc4ccccc34)cc2=O)C(CC)(CC)C1=O` gave a GI50 (HCT-8 [7]) of 0.13 µM, a GI50 (PC-3 [8]) of 0.16 µM and a GI50 (A549 [9]) of 0.06 µM. For the same compound, the GI50 (MCF7 [10]) was 0.11 µM, the GI50 (HepG2 [11]) was 0.13 µM and the GI50 (KB [12]) was 0.08 µM. For the same compound, the GI50 [13] was 0.07 µM, the pIC50 [16] was 5.70 and the inhibition [14] was 78%. For the same compound, the inhibition (A549 [18]) was “Active” and the inhibition (A549 [19]) was “Active”.

With `CCC1=C(O)c2c(oc(-c3c(OC)c(OC)cc4ccccc34)cc2=O)C(CC)(CC)C1=O` the GI50 [13] was 35.7 µM, the Activity (HCT-8 [1]) was “inactive” and the Activity (A549 [3]) was “inactive”. The Activity (KB [6]) was “inactive”.

In the case of `CCC1=C(O)c2c(oc(-c3sc4ccccc4c3C)cc2=O)C(CC)(CC)C1=O`, the GI50 (HCT-8 [7]) was greater than 25 µM, the GI50 (PC-3 [8]) was greater than 25 µM and the GI50 (A549 [9]) was greater than 25 µM. It also gave a GI50 (DU-145) greater than 25 µM, a GI50 (HepG2 [11]) greater than 25 µM and a GI50 (KB [12]) greater than 25 µM. The GI50 [13] was greater than 25 µM.

`CCC1=C(O)c2c(oc(-c3ccc4sccc4c3)cc2=O)C(CC)(CC)C1=O` gave a GI50 (HCT-8 [7]) greater than 25 µM, a GI50 (PC-3 [8]) greater than 25 µM and a GI50 (A549 [9]) greater than 25 µM. It also gave a GI50 (DU-145) of 10.4 µM, a GI50 (HepG2 [11]) greater than 25 µM and a GI50 (KB [12]) of 11.2 µM. It also gave a GI50 [13] greater than 25 µM.

Work on `CCC1=C(O)c2c(oc(-c3csc4ccc(Br)cc34)cc2=O)C(CC)(CC)C1=O` yielded a GI50 (HCT-8 [7]) of 42.2 µM, a GI50 (PC-3 [8]) of 38 µM and a GI50 (A549 [9]) of 42.2 µM. The GI50 (DU-145) was 31.7 µM, the GI50 (HepG2 [11]) was 30.6 µM and the GI50 (KB [12]) was 26.4 µM. It also gave a GI50 [13] of 10.6 µM.

With `CCC1=C(O)c2c(oc(-c3ccc4c(c3)c3ccccc3n4CC)cc2=O)C(CC)(CC)C1=O` the Activity (HCT-8 [1]) was “inactive”, the Activity (PC-3 [2]) was “inactive” and the Activity (A549 [3]) was “inactive”. For the same compound, the Activity (MCF7 [4]) was “inactive”, the Activity (HepG2 [5]) was “inactive” and the Activity (KB [6]) was “inactive”. The Activity (KBVIN) was “inactive”.

`CCC1=C(O)c2c(oc(-c3cccc4ccccc34)c(Br)c2=O)C(CC)(CC)C1=O` gave a GI50 (HCT-8 [7]) of 13.9 µM, a GI50 (A549 [9]) of 25.6 µM and a GI50 (MCF7 [10]) of 24.6 µM. For the same compound, the GI50 (KB [12]) was 6.41 µM, the GI50 [13] was 12 µM and the Activity (PC-3 [2]) was “inactive”. The Activity (HepG2 [5]) was “inactive”.

`CCC1=C(O)c2c(oc(-c3c(O)ccc4sccc34)cc2=O)C(CC)(CC)C1=O` showed a GI50 (HCT-8 [7]) of 3.66 µM, a GI50 (PC-3 [8]) of 21.5 µM and a GI50 (A549 [9]) of 3.17 µM. It also gave a GI50 (DU-145) of 1.12 µM, a GI50 (HepG2 [11]) of 1.02 µM and a GI50 (KB [12]) of 0.76 µM. It also gave a GI50 [13] of 0.78 µM, a pIC50 [16] of 5.47 and an inhibition [14] of 52%.

With `CCC1=C(O)c2c(oc(-c3c(OC)ccc4sccc34)cc2=O)C(CC)(CC)C1=O` the GI50 (HCT-8 [7]) was 19.6 µM, the GI50 (PC-3 [8]) was 51.9 µM and the GI50 (A549 [9]) was 66 µM. It also gave a GI50 (DU-145) of 21.5 µM, a GI50 (HepG2 [11]) of 24.8 µM and a GI50 (KB [12]) of 11.3 µM. The GI50 [13] was 11.1 µM.

In the case of `CCC1=C(O)c2c(oc(-c3c(C)sc4ccccc34)cc2=O)C(CC)(CC)C1=O`, the GI50 (HCT-8 [7]) was 2.7 µM, the GI50 (PC-3 [8]) was 90.7 µM and the GI50 (A549 [9]) was 1.35 µM. For the same compound, the GI50 (DU-145) was 3.92 µM, the GI50 (HepG2 [11]) was 2.03 µM and the GI50 (KB [12]) was 0.61 µM. The GI50 [13] was 0.76 µM, the pIC50 [16] was 5.47 and the inhibition [14] was 38%.

For `CCC1=C(O)c2c(oc(-c3ccc(OC)c4ccc(OC)cc34)cc2=O)C(CC)(CC)C1=O`, the Activity (HCT-8 [1]) was “inactive”, the Activity (PC-3 [2]) was “inactive” and the Activity (A549 [3]) was “inactive”. For the same compound, the Activity (MCF7 [4]) was “inactive”, the Activity (HepG2 [5]) was “inactive” and the Activity (KB [6]) was “inactive”. The Activity (KBVIN) was “inactive”.

Work on `CCC1=C(O)c2c(oc(-c3cccc4ccsc34)cc2=O)C(CC)(CC)C1=O` yielded a GI50 (HCT-8 [7]) of 11.2 µM, a GI50 (PC-3 [8]) of 3.81 µM and a GI50 (A549 [9]) of 5.84 µM. The GI50 (DU-145) was 0.74 µM, the GI50 (HepG2 [11]) was 1.9 µM and the GI50 (KB [12]) was 2.49 µM. For the same compound, the GI50 [13] was 0.94 µM.

With `CC1=C(O)C(C)(C)c2oc(-c3ccccc3)cc(=O)c2C1=O` [DESMOTUMOTIN B] the GI50 [13] was 13.5 µM, the Activity (HCT-8 [1]) was “inactive” and the Activity (PC-3 [2]) was “inactive”. The Activity (A549 [3]) was “inactive”, the Activity (MCF7 [4]) was “inactive” and the Activity (HepG2 [5]) was “inactive”. For the same compound, the Activity (KB [6]) was “inactive”.

With `CCC1=C(O)c2c(oc(-c3cccc4c3oc3ccccc34)cc2=O)C(CC)(CC)C1=O` the Activity (HCT-8 [1]) was “inactive”, the Activity (PC-3 [2]) was “inactive” and the Activity (A549 [3]) was “inactive”. For the same compound, the Activity (MCF7 [4]) was “inactive”, the Activity (HepG2 [5]) was “inactive” and the Activity (KB [6]) was “inactive”. The Activity (KBVIN) was “inactive”.

In the case of `COc1cc2c(c(OC)c1OC)-c1ccc(OC)c(=O)cc1[C@@H](NC(C)=O)CC2`, the inhibition (A549 [18]) was “Active” and the inhibition (A549 [19]) was “Active”.
